# Laboratory results as given in ChEMBL document CHEMBL3352312, “Synthesis of linear and cyclic guazatine derivatives endowed with antibacterial activity” (Bioorg Med Chem Lett, 2014).
# What was measured:
# Acinetobacter baumannii [1] = experiment: Antibacterial activity against Acinetobacter baumannii ATCC 17978 after 16 to 18 hrs by microbroth dilution method; format: functional
# Method in brief: (§1)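 Broth microdilution in Mueller–Hinton broth following CLSI recommendations. Strains came from ATCC or CCUG collections or the authors' clinical isolates. Compounds were dissolved in DMSO as a 100 mg/ml stock and then diluted in culture medium. Inoculum was 5 × 10⁴ CFU/well. MIC was read after 16–18 h incubation at 35–37 °C.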
# Aeromonas hydrophila = experiment: Antibacterial activity against Aeromonas hydrophila ATCC 7966 after 16 to 18 hrs by microbroth dilution method; format: functional; method in brief: as §1
# [2] = system: Elizabethkingia meningoseptica; experiment: Antibacterial activity against Elizabethkingia meningoseptica CCUG 4310 after 16 to 18 hrs by microbroth dilution method; format: functional; method in brief: as §1
# Escherichia coli = experiment: Antibacterial activity against Escherichia coli CCUGT after 16 to 18 hrs by microbroth dilution method; format: functional; method in brief: as §1
# Klebsiella pneumoniae [3] = experiment: Antibacterial activity against Klebsiella pneumoniae ATCC 13833 after 16 to 18 hrs by microbroth dilution method; format: functional; method in brief: as §1
# Pseudomonas aeruginosa [4] = experiment: Antibacterial activity against Pseudomonas aeruginosa ATCC 27853 after 16 to 18 hrs by microbroth dilution method; format: functional; method in brief: as §1
# Bacillus subtilis = experiment: Antibacterial activity against Bacillus subtilis ATCC 6633 after 16 to 18 hrs by microbroth dilution method; format: functional; method in brief: as §1
# Enterococcus faecalis = experiment: Antibacterial activity against Enterococcus faecalis ATCC 19433 after 16 to 18 hrs by microbroth dilution method; format: functional; method in brief: as §1
# Staphylococcus aureus [5] = experiment: Antibacterial activity against Staphylococcus aureus ATCC 25923 after 16 to 18 hrs by microbroth dilution method; format: functional
# Method in brief: (§2)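 Broth microdilution MIC per CLSI in Mueller–Hinton broth. Inoculum 5 × 10⁴ CFU/well. Compounds dissolved in DMSO at 100 mg/ml, then diluted in culture medium. Plates incubated 16–18 h at 35–37 °C before reading the MIC. Strains were taken from ATCC or CCUG collections or from the authors' clinical isolate collection.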
# [6] = system: Staphylococcus epidermidis; experiment: Antibacterial activity against Staphylococcus epidermidis ATCC 14990 after 16 to 18 hrs by microbroth dilution method; format: functional; method in brief: as §1
# Streptococcus pyogenes = experiment: Antibacterial activity against Streptococcus pyogenes ATCC 12344 after 16 to 18 hrs by microbroth dilution method; format: functional; method in brief: as §1
# Acinetobacter baumannii [7] = experiment: Antibacterial activity against penicillin/expanded-spectrum cephalosporin/carbapenem/aztreonam/aminoglycoside/fluoroquinolone/fosfomycin/trimethoprim/sulfamethoxazole-resistant Acinetobacter baumannii AC-54/97 after 16 to 18 hrs by microbroth dilution method; format: functional; method in brief: as §2
# [8] = system: Achromobacter xylosoxidans; experiment: Antibacterial activity against penicillin/expanded-spectrum cephalosporin/carbapenem/aminoglycoside-resistant Achromobacter xylosoxidans AX 22 after 16 to 18 hrs by microbroth dilution method; format: functional; method in brief: as §2
# Alcaligenes faecalis = experiment: Antibacterial activity against expanded-spectrum cephalosporin/carbapenem/monobactam-resistant Alcaligenes faecalis 424/98 after 16 to 18 hrs by microbroth dilution method; format: functional; method in brief: as §2
# Enterobacter cloacae = experiment: Antibacterial activity against penicillin/CEPH/carbapenem/aminoglycoside/fluoroquinolone-resistant Enterobacter cloacae VA-417/02 after 16 to 18 hrs by microbroth dilution method; format: functional; method in brief: as §2
# Klebsiella pneumoniae [9] = experiment: Antibacterial activity against penicillin/expanded-spectrum cephalosporin/carbapenem/aminoglycoside/fluoroquinolone/trimethoprim/sulfamethoxazole-resistant Klebsiella pneumoniae 7023 after 16 to 18 hrs by microbroth dilution method; format: functional; method in brief: as §2
# Pseudomonas aeruginosa [10] = experiment: Antibacterial activity against penicillin/expanded-spectrum cephalosporin/carbapenem/aminoglycoside-resistant Pseudomonas aeruginosa 101/1477 after 16 to 18 hrs by microbroth dilution method; format: functional; method in brief: as §2
# Pseudomonas aeruginosa [11] = experiment: Antibacterial activity against penicillin/expanded-spectrum cephalosporin/carbapenem/monobactam/aminoglycoside/fluoroquinolone-resistant Pseudomonas aeruginosa VR-143/97 after 16 to 18 hrs by microbroth dilution method; format: functional; method in brief: as §2
# [12] = system: Stenotrophomonas maltophilia; experiment: Antibacterial activity against penicillin/expanded-spectrum cephalosporin/carbapenem/monobactam/aminoglycoside/trimethoprim/sulfamethoxazole/fosfomycin-resistant Stenotrophomonas maltophilia 634/08 after 16 to 18 hrs by microbroth dilution method; format: functional; method in brief: as §2
# Staphylococcus aureus [13] = experiment: Antibacterial activity against penicillin-resistant Staphylococcus aureus ATCC 43300 after 16 to 18 hrs by microbroth dilution method; format: functional; method in brief: as §2
# Staphylococcus aureus [14] = experiment: Antibacterial activity against glycopeptide-resistant Staphylococcus aureus ATCC 700699 (VanA) after 16 to 18 hrs by microbroth dilution method; format: functional; method in brief: as §2
# [15] = system: Staphylococcus haemolyticus; experiment: Antibacterial activity against aminoglycoside-resistant Staphylococcus haemolyticus SI-6/2011 after 16 to 18 hrs by microbroth dilution method; format: functional; method in brief: as §2
# Staphylococcus warneri = experiment: Antibacterial activity against penicillin/aminoglycoside-resistant Staphylococcus warneri SI-5/2011 after 16 to 18 hrs by microbroth dilution method; format: functional; method in brief: as §2
# Staphylococcus hominis = experiment: Antibacterial activity against linezolid-resistant Staphylococcus hominis SI-7/2011 after 16 to 18 hrs by microbroth dilution method; format: functional; method in brief: as §2
# [16] = Apparent permeability of the compound at pH 7.4 after 5 hrs by PAMPA; format: physicochemical
# Method in brief: (§3)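 Parallel artificial membrane permeability assay run at physiological pH 7.4 and at alkaline pH 10.0, the duodenal-like condition, as a gastrointestinal permeability model. Apparent permeability (P_app) is reported in nm/s, together with the percentage of compound retained in the membrane.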
# [17] = Apparent permeability of the compound at pH 10.0 after 5 hrs by PAMPA; format: physicochemical; method in brief: as §3
# [18] = Apparent permeability of the compound assessed as membrane retention at pH 7.4 after 5 hrs by PAMPA; format: physicochemical; details: pH 7.4, 5 h; method in brief: as §3
# [19] = Apparent permeability of the compound assessed as membrane retention at pH 10.0 after 5 hrs by PAMPA; format: physicochemical; details: pH 10, 5 h; method in brief: as §3
# [20] = Solubility of the compound in pure water at 1.2 mg after 24 to 36 hrs by LC-MS/MS analysis; format: physicochemical
# [21] = Metabolic stability in human liver microsomes after 60 mins by LC-UV-MS analysis; format: ADME; details: read-out: Stability
# Albumin = Albumin (Homo sapiens, UniProt P02768); experiment: Binding affinity to human serum albumin after 30 mins by fluorescence spectroscopic analysis; format: ADME
# Chain of Albumin (P02768 whole entry): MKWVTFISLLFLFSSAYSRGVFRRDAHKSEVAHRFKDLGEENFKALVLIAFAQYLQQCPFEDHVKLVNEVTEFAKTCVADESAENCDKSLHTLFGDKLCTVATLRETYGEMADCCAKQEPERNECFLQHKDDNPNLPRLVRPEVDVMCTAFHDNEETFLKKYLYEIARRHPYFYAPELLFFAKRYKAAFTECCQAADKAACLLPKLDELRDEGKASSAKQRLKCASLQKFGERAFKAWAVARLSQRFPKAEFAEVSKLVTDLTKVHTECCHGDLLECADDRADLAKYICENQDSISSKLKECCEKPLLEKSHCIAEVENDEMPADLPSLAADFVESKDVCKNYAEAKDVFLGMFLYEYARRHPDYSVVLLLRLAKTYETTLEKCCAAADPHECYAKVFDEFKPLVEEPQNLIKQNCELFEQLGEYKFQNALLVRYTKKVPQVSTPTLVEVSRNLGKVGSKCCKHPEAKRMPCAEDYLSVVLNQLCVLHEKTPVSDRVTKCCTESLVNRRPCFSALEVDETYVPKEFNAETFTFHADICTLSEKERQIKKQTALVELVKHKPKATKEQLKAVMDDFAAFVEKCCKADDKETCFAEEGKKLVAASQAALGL
# [22] = Cytotoxicity against human HeLa cells after 24 hrs; format: cell-based
# [23] = Cytotoxicity against human HeLa cells after 48 hrs; format: cell-based
# [24] = Ratio of CC50 for human HeLa cells to MIC for Escherichia coli CCUGT
# [25] = Ratio of CC50 for human HeLa cells to MIC for Klebsiella pneumoniae 7023
structure (smiles),measurement,setting,value
N=C(N)NCCCCCCCCNCCCCCCCCNC(=N)NCC1CC1.O=C(O)C(F)(F)F.O=C(O)C(F)(F)F.O=C(O)C(F)(F)F,MIC,Acinetobacter baumannii [1],4 mg/L
same,MIC,Aeromonas hydrophila,8 mg/L
same,MIC,[2],32 mg/L
same,MIC,Escherichia coli,0.5 mg/L
same,MIC,Klebsiella pneumoniae [3],1 mg/L
same,MIC,Pseudomonas aeruginosa [4],8 mg/L
same,MIC,Bacillus subtilis,0.5 mg/L
same,MIC,Enterococcus faecalis,1 mg/L
same,MIC,Staphylococcus aureus [5],4 mg/L
same,MIC,[6],0.5 mg/L
same,MIC,Streptococcus pyogenes,< 0.125 mg/L
same,MIC,Acinetobacter baumannii [7],4 mg/L
same,MIC,[8],4 mg/L
same,MIC,Alcaligenes faecalis,4 mg/L
same,MIC,Enterobacter cloacae,2 mg/L
same,MIC,Klebsiella pneumoniae [9],2 mg/L
same,MIC,Pseudomonas aeruginosa [10],8 mg/L
same,MIC,Pseudomonas aeruginosa [11],8 mg/L
same,MIC,[12],4 mg/L
same,MIC,Staphylococcus aureus [13],4 mg/L
same,MIC,Staphylococcus aureus [14],4 mg/L
same,MIC,[15],2 mg/L
same,MIC,Staphylococcus warneri,2 mg/L
same,MIC,Staphylococcus hominis,2 mg/L
same,Papp at 5 h,[16],9.5 nm/s
same,Papp at 5 h,[17],167 nm/s
same,Papp,[18],8.8%
same,Papp,[19],60.6%
same,solubility,[20],0.966 mg/mL
same,remaining at 1 h,[21],> 99%
same,Kd,Albumin,26.5 µM
same,CC50 at 24 h,[22],92.6 µM
same,CC50 at 48 h,[23],62 µM
same,Ratio,[24],>=70
same,Ratio,[25],>=70
